Source: PubChem BioAssay
TCR-CD3 inh: blocks the human TCR-CD3 interaction; AID 651800; TAMRA-labeled TCR probe fluorescence, biochemical; 360,000 tested, 0.37% active; inhibition, % at 9.4 µM; in the data active means inhibition above about 19%;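 further: recombinant mutant TCR 2C K166C tagged with TAMRA read by polarization; 0% = receptor in buffer alone and 100% = receptor with positive control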
mABHD4 FP: inhibitors of mouse ABHD4 | 370,000 tested, 0.54% active | inhibition, % at 8.92 µM | AID 720543 | purified mABHD4, FP-Rh probe fluorescence polarization | Q8VD66;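 active means inhibition exceeding the mean over every tested compound plus 3 SD, cut at about 30% in these data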;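 further: 0% = plate median of compound wells and 100% = S159A mutant with DMSO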
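Assay system: mABHD4 protein; medium: HEPES pH 7.0, NaCl, Pluronic buffer; dosing: 8.92 µM, single dose; schedule: 45 min + 60 min at 25 °C; signal: FP readout, ex 525 nm / em 598 nm; read-out: normalized percent inhibition of probe labeling; repeats: single replicate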
SIAE inh: blocks human sialic acid acetylesterase; Q9HAT2; SIAE FP-Rh probe binding, fluorescence polarization; inhibition, % at 9.66 µM; 370,000 tested, 0.69% active;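 active means inhibition above a cutoff: mean of compounds within the control limits plus 3 SD of those, cut at about 17% in these data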;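 further: 0% = plate median of compound wells and 100% = probe without SIAE protein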
Target sequence (Q9HAT2 whole entry, looked up): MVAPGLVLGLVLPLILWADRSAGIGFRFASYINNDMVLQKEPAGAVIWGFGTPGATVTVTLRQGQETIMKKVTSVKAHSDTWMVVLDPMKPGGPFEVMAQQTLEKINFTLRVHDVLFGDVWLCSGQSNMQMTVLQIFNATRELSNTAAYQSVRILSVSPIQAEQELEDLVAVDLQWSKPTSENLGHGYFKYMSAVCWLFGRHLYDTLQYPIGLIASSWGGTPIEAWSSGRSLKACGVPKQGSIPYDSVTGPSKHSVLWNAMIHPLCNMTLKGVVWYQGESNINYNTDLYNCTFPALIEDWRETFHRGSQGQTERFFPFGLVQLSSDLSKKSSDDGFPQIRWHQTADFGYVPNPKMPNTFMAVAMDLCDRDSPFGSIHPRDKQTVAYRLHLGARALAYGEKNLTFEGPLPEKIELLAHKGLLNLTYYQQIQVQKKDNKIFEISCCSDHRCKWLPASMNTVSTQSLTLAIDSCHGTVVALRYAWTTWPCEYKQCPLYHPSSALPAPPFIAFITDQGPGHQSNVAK
DDE Tn6 FP inh: DD(E)-Tn6 binding inhibition, primary FP screen; P02675; Fibrin DD(E) TRITC-Tn6 fluorescence polarization displacement; inhibition, % at 8.3 µM; 370,000 tested, 0.21% active;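 active means inhibition above a per-campaign cutoff: mean of compounds within control limits plus 3 SD, cut at about 15% in these data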;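 further: 0% = median of all compound wells on the plate and 100% = blocking peptide control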
Tn7 DDE FP: inhibitors of Tn7 peptide binding to human fibrin DD(E); P02675; FP displacement of FITC-Tn7 peptide from fibrin DD(E); 0% = median of compound wells per plate; inhibition, % at 8.3 µM; 370,000 tested, 0.13% active; AID 720508;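 active means inhibition above the mean of compounds falling within the control limits plus 3 SD of them, cut at about 14% in these data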;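 further: 0% = plate median of compound wells and 100% = 10 µM Aha-Tn7 peptide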
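Measure: % inhibition scaled between sample-field median and high-control FP; Test system: human fibrin DD(E); Quantity: 2 µM final DD(E) protein; Doses: one dose, 8.3 µM nominal; Schedule: compound with protein 10 min, then 3 h after probe, room temperature; Detection: fluorescence polarization; Medium: Tris buffer with calcium and detergent, pH 7.8.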
HTRA1 inhibitor: blocks human HTRA1 serine peptidase | Q92743 | recombinant HTRA1, FP-rhodamine activity-based probe, fluorescence polarization | inhibition, % at 5.96 µM | 340,000 tested, 0.5% active; in the data active means inhibition above about 36%;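 further: 0% = enzyme with DMSO and 100% = wells lacking enzyme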
HTRA1 conf: confirmation of human HTRA1 inhibitors; shares compounds with HTRA1 inhibitor; recombinant HTRA1, FP-rhodamine activity-based probe, fluorescence polarization; inhibition, % at 5.96 µM; 1,600 tested, 66% active; AID 540248;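 active means mean inhibition over three repeats above a set limit taken from the earlier primary screen, cut at about 37% in these data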;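 further: 0% = HTRA1 with DMSO and 100% = wells lacking HTRA1; inhibitors block probe binding so polarization drops and inhibition rises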
Starred values were filed as active, the others as inactive; / = not tested or not shown; + = active, no number. The list is not random: actives were taken first. Their share in the collection is about 1.8%.

SMILES	TCR-CD3 inh	mABHD4 FP	SIAE inh	DDE Tn6 FP inh	Tn7 DDE FP	HTRA1 inhibitor	HTRA1 conf
Oc1ccc(-c2nc3ccc4ccccc4c3c3c2CCC3)cc1O	-3	15	-2	-9	-4	41*	56*
Oc1cccc2ccc(/C=C/c3ccccc3Br)nc12	-6	-3	-13	-8	-5	52*	45*
COC(=O)C1=C(O)/C(=C\c2ccc(CNC(=O)C(=O)Nc3ccc(C)cc3)o2)N=C1C	-1	16	4	2	-4	45*	-4
O=C(CSc1nnnn1-c1ccc2c(c1)OCCO2)N1CCc2ccccc21	2	11	27*	3	2	-3	/
Cc1nc(SCC(N)=O)[nH]c(=O)c1C	/	4	-2	3	-4	/	/
COc1ccc(CN2CN3Cc4cc(OC)ccc4C3CS2(=O)=O)cc1 (configuration not stated)	/	-2	-2	0	0	/	/
CN(c1ccccc1)S(=O)(=O)c1ccc(NC(=O)c2ccc(-c3ccccc3)cc2)cc1	63*	-15	4	-2	-9	-51	/
CC1Cc2ccccc2N1CC(=O)c1c(N)n(Cc2ccccc2)c(=O)n(C)c1=O (configuration not stated)	-2	4	6	-4	5	5	/
Cc1cc(NN=Cc2ccccn2)nc2c(C)cccc12	-3	2	1	2	1	/	/
Cc1cc(N2CCCC2)ccc1NC(=O)CN1C(=O)NC(C)(c2ccccc2)C1=O (configuration not stated)	-3	-14	-3	3	4	16	/
O=C(CCc1ccccc1)N[C@H]1[C@H](OC(=O)c2ccco2)CCC[C@]12C(=O)N(Cc1ccccc1)c1ccccc12	/	1	3	-1	-2	/	/
Cc1ccc2c(c1)c1c(n2C)-c2[nH]ncc2CC1	4	25	21*	-2	1	37*	20
CN(C)c1nc(-c2ccccn2)nnc1-c1ccccc1	-3	2	2	2	-5	52*	57*
O=C(CSc1nnc(SCc2cccc3ccccc23)s1)Nc1ccc(Oc2ccccc2)cc1	/	-7	-8	-2	-6	/	/
CCCCN1C(=O)c2ccccc2NC1c1ccc(OC)c(COc2ccc(NC(C)=O)cc2)c1 (configuration not stated)	/	-1	8	-4	2	/	/
CCC[C@H]1[C@@H](OC(=O)NCc2ccc(C(F)(F)F)cc2)CC[C@@]23CCCN2C(=O)CCC[C@@H]13	/	9	0	-1	1	/	/
CC(=O)N1CCN(c2ccc(NCc3ccc(-c4ccc(Br)cc4)o3)cc2)CC1	2	29	8	-6	4	44*	19
CCOc1ccc(N2C(=O)CS/C2=C(\C(Cl)=C(Cl)Cl)[N+](=O)[O-])cc1	/	/	/	/	/	42*	+
C=CCN1C(=O)/C(=C2/Sc3ccccc3N2CCCS(=O)(=O)O)SC1=S	2	36*	3	-4	6	17	/
CCn1c(=O)c(C(=O)CN2c3ccccc3CC2C)c(N)n(Cc2ccccc2)c1=O (configuration not stated)	-4	11	4	-5	3	38*	6
O=C1CCNc2cc3ccccc3cc21	/	/	/	/	/	41*	14
O=C(OCCc1ccccc1)c1cc(O)c(O)c(O)c1	17	17	-13	-3	-5	56*	87*
Cc1ccc(C(=O)NCCc2n[nH]c(=S)n2C)cc1	-2	-1	1	1	5	-3	/
CCCC(=O)NC(c1ccco1)c1cc(Cl)c2cccnc2c1O (configuration not stated)	-2	5	14	-3	1	47*	54*
O=C(CC1CCCC1)N1CC[C@H]2[C@H](CCCN2Cc2ccc(F)cc2)C1	/	-4	-2	-1	-5	/	/
SMILES	TCR-CD3 inh	mABHD4 FP	SIAE inh	DDE Tn6 FP inh	Tn7 DDE FP	HTRA1 inhibitor	HTRA1 conf
Oc1c(Cl)cc(Cl)cc1/C=C/c1ccc2cccc(O)c2n1	-2	7	1	-1	-4	37*	48*
COc1cccc2c1NC(C(=O)O)C1CC=CC21 (configuration not stated)	/	/	/	/	/	62*	61*
COc1ccc(S[C@]2(C(=O)N(C)C)CC(=O)N(C(=O)c3ccccc3)[C@@H]2c2ccc(OC)cc2)cc1	/	-7	1	-3	2	/	/
CCCC(=O)NC(c1ccc2c(c1)OCO2)c1cc(Cl)c2cccnc2c1O (configuration not stated)	/	/	/	/	/	62*	59*
OC(COCc1ccccc1)CN1CCc2ccccc2C1 (configuration not stated)	-5	-4	-5	-8	7	-1	/
CCCCn1c(CNC(=O)CCC)nc2ccccc21	5	5	2	6	-6	5	/
COC(=O)/C=C/c1ccc2c(c1)OCO2	5	-1	-5	-6	2	1	/
O=C(NC(=S)Nc1ccc(S(=O)(=O)Nc2nccs2)cc1)C1CC1	-5	-3	2	-4	-1	7	/
O=C(Nc1ccc(Cl)cc1)Nc1ccc2c(c1)N1CCN=C1S2	-15	5	19*	-20	9	10	/
CCOc1ccc(S(=O)(=O)n2cc(-c3ccc(F)cc3)c(N)n2)cc1	9	-10	2	4	-3	-11	/
CC1Cc2ccccc2N1CC(=O)N(C)c1c(N)n(Cc2ccccc2)c(=O)[nH]c1=O (configuration not stated)	-2	8	-11	2	-1	43*	2
CC(C)N1Cc2nnn(Cc3ccccc3)c2-c2ccccc2S1(=O)=O	/	-3	-1	3	-5	/	/
Cc1cccc(NC(=O)Oc2ccc(Cl)c3cccnc23)c1	-2	-1	11	-8	0	54*	41*
Cc1ccc(C)c2c1c1ccccc1n2C	3	-6	0	-1	8	-1	/
COc1ccc(S(=O)(=O)/N=C2\C=C(Nc3ccc(O)cc3)C(=O)c3ccccc32)cc1	0	75*	40*	-6	-5	84*	+
O=C(CN1C(=O)/C(=C/c2ccccc2)SC1=S)NNC(=O)c1ccccc1O	18	-1	2	-11	-3	55*	42*
Oc1c(CN2CCN(c3ccccn3)CC2)cc(Cl)c2cccnc12	/	/	/	/	/	39*	58*
COc1cc2c(cc1OC)C(=O)C(Br)CC2 (configuration not stated)	/	/	/	/	/	42*	6
CN(C)c1ccc(NC(=O)CSCc2nc3c(nnn3Cc3ccc(F)cc3)c(=O)[nH]2)cc1	/	/	/	/	/	38*	2
